Results on 104 compounds are retold here after PubChem BioAssay AID463111 (Johns Hopkins Ion Channel Center, 2010).

About 2,800 (0.9%) of roughly 310,000 compounds were called active. This is one part of a sample in which actives are shown more often than they occur.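 How the source made its calls: active means B-score of the integrated calcium signal more than 4 SD below the library mean, with starting fluorescence not abnormally high; inactive means the rest.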 Residues, ends and D or L forms follow the SMILES beside them. *: point of attachment. Bz = O=C(c1ccccc1)*

This experiment in a line: RGS4 potentiators or activators, primary screen, cell-based, HEK293 M3R inducible RGS4, calcium flux (AID 463111).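 On B-score: negative B-score means reduced calcium response which marks RGS4 activation or potentiation.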 Particulars: HEK293 M3R/inducible RGS4, carbachol calcium flux Fluo4, at 10 µM; hits give low values. The essentials:
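Assay system: Inducible-RGS4 HEK293 cells carrying M3 receptor | Schedule: Compound preincubation 20 min at room temperature before agonist | Signal: Kinetic calcium fluorescence imaging with Fluo4-AM dye, 2 µM | Read-out basis: B score from integrated fluorescence ratio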
A general note: Calcium assays in cells follow changes in intracellular calcium, usually with a dye or a luminescent sensor.
For `CCOC(=O)C1(Cc2ccccc2C)CCCN(C(=O)c2ccc(COC)o2)C1` (centres undefined), the B-score result is “inactive”.

On to `CCN1C(=O)[C@H]2[C@@H](c3ccc(C)cc3)N3C(=O)N(c4cccc(Br)c4)C(=O)[C@@]3(CC)[C@H]2C1=O`, for which the B-score entry was “inactive”.

As for `O=C(COc1ccc(Cl)cc1[N+](=O)[O-])N1CCCCC1`, the B-score entry was “inactive”.

On to `CC(=O)C1C(c2cccc(Oc3ccccc3)c2)NC(=O)NC1(O)C(F)(F)F` (centres undefined), for which the B-score entry was “inactive”.

With `c1ccc(-c2cc3c(NCC4COc5ccccc5O4)ncnc3s2)cc1` (centres undefined), the B-score result was “inactive”.

In the case of `O=C(N/N=C/c1ccsc1)c1cc(O)cc(O)c1`, the B-score result is “inactive”.

Turning to `CCOc1ccccc1NC(=O)C1CCCN(S(=O)(=O)c2ccccc2)C1` (centres undefined), the B-score result was “inactive”.

As to `COCCCn1c(CCC(=O)O)ccc1-c1ccc(F)cc1`, the B-score entry is “inactive”.

Consider `CC(C)CN(C(=O)Cn1c(=O)cnc2ccccc21)C1CCS(=O)(=O)C1` (centres undefined), for which the B-score result is “inactive”.

Take `Cc1ccc(C)c(N2CCN(C(=O)CCc3nc4ccccc4[nH]3)CC2)c1`: the B-score result was “inactive”.

`CCS(=O)(=O)Nc1ccc(C2=NN(S(=O)(=O)c3ccc(F)cc3)C(c3ccco3)C2)cc1` (centres undefined): the B-score is -7.77 (active).

In the case of `CC(C)C(c1nnnn1CCc1ccccc1)N1CCN(C(=O)c2ccco2)CC1` (centres undefined), the B-score is -10.4 (active).

In the case of `O=C(Nc1ccccc1C(=O)N1CCOCC1)C1CCC(=O)N1C1CCCC1` (centres undefined), the B-score entry is “inactive”.

For `O=C(NCc1ccc(F)cc1)C1CCN(C(=O)Nc2ccc(F)cc2)CC1`, the B-score result is “inactive”.

Turning to `COc1cccc(C(=O)Nc2cccnc2)c1OC`, the B-score entry is “inactive”.

Take `CCOC(=O)N1CCN(C(=O)c2ccc(S(=O)(=O)Nc3cccc(C(F)(F)F)c3)cc2)CC1`: the B-score entry is “inactive”.

Regarding `CC(=O)NCC(=O)N1CCC(n2nccc2NC(=O)CCCc2ccccc2)CC1`, the B-score result was “inactive”.

As for `COCCn1c(SCC(=O)Nc2nc(C)cs2)nnc1C(C)C`, the B-score result was “inactive”.

For the compound `CC1(c2ccc3ccccc3c2)NC(=O)N(CC(N)=O)C1=O` (centres undefined), the B-score result was “inactive”.

`FC(F)(F)c1cccc(-c2nc(COc3ccc(Cl)cc3Cl)no2)c1`: the B-score was -7.64 (active).

Regarding `COc1ccc(/C=C(/NC(=O)c2ccc(C)cc2)c2nc3ccccc3[nH]2)cc1OC`, the B-score result was “inactive”.

As for `Cc1cc(C=O)c(C)n1-c1ccc(NC2CCCCC2)c([N+](=O)[O-])c1`, the B-score is -7.21 (active).

`CCN1CCN(c2ccc([N+](=O)[O-])cc2C(=O)c2ccc(Cl)cc2)CC1`: the B-score was -7.47 (active).

Consider `CCCCn1c(N)c(N(CC)C(=O)c2ccccc2C(F)(F)F)c(=O)[nH]c1=O`, for which the B-score result was “inactive”.

For the compound `CCOC(=O)c1cccc(NC(=O)c2ccc(F)cc2F)c1`, the B-score result is “inactive”.

Turning to `CN(C)c1ccc2c(=O)[nH][nH]c(=O)c2c1`, the B-score result was “inactive”.

Take `O=C(c1ccc(F)c(S(=O)(=O)N2CCOCC2)c1)N(CCc1ccccc1)Cc1ccccc1`: the B-score result is “inactive”.

`N[C@@H](Cc1ccccc1)C(=O)N1CCOCC1`: the B-score entry was “inactive”.

With `O=C(COC(=O)/C=C/c1ccc(S(=O)(=O)N2CCCCCC2)cc1)NCc1ccccc1Cl`, the B-score result was “inactive”.

As for `CC(C)(c1ccccc1)c1ccc(OCCN2CCCC2)cc1`, the B-score entry was “inactive”.

On to `N#CC1(C#N)C(C(=O)C23CC4CC(CC(C4)C2)C3)C12CCOCC2` (centres undefined), for which the B-score entry was “inactive”.

For `Fc1ccc(Cn2nnnc2C(c2cccs2)N2CCCCCC2)cc1` (centres undefined), the B-score entry was “inactive”.

For the compound `O=C(NCC1CCCO1)c1cc(-c2ccccc2)nc2ccccc12` (centres undefined), the B-score entry is “inactive”.

For `Cc1cc(S(=O)(=O)Nc2ccc(C(=O)NCC(c3ccco3)N3CCCC3)cc2)ccc1F` (centres undefined), the B-score result is “inactive”.

For `CCOc1ccc(S(=O)(=O)Nc2ccc(C(=O)NCCCN3CCCC3=O)cc2)cc1`, the B-score result was “inactive”.

`Cc1ccc(/C=C(\C#N)C(=O)Nc2cccc3ncccc23)o1`: the B-score entry is “inactive”.

For the compound `Cc1cc([N+](=O)[O-])ccc1NC1CCCC1`, the B-score result was “inactive”.

With `COc1ccc(-c2cc(C(=O)N(C)Cc3ccccc3)c3ccccc3n2)cc1`, the B-score is -8.16 (active).

As to `COc1ccc(CCNC(=O)CC2SC(=Nc3cc(C)cc(C)c3)NC2=O)cc1OC` (centres undefined), the B-score result was “inactive”.

Consider `CCOc1cccc(NC(=O)Cn2nc(-c3ccc4c(c3)OCCO4)ccc2=O)c1`, for which the B-score entry was “inactive”.

With `COc1ccc(N2CCN(C(=O)C3CCN(C(=O)c4ccccc4Cl)CC3)CC2)cc1`, the B-score result was “inactive”.

Turning to `O=C(CCCCCn1c(=S)[nH]c2cc3c(cc2c1=O)OCO3)N1CCN(c2ccc(F)cc2)CC1`, the B-score result was “inactive”.

Take `CCOC(=O)c1c(NC(=O)NC(C)(C)C)sc2c1CCN(C)C2`: the B-score was -8.36 (active).

Regarding `O=C(CN1C(=O)COc2ccccc21)NCCN1CCc2ccccc2C1`, the B-score entry is “inactive”.

On to `COc1ccc(NS(=O)(=O)c2ccc(N3CCN(CCO)CC3)c([N+](=O)[O-])c2)cc1`, for which the B-score entry was “inactive”.

For the compound `COC(=O)c1cccc(N(CC(=O)NCC2CCCO2)C(=O)CCC(=O)Nc2cc(C)on2)c1` (centres undefined), the B-score result is “inactive”.

For the compound `CCC1CCc2c(sc(NC(C)=O)c2C#N)C1` (centres undefined), the B-score entry is “inactive”.

With `O=C(c1cccs1)C1C(c2ccc(Br)cc2)NC(=S)NC1(O)C(F)(F)F` (centres undefined), the B-score was -11.1 (active).

Turning to `CC1(C)C=C2[C@H]3CC[C@@H]4[C@@]5(C)CCC(=O)C(C)(C)[C@@H]5CC[C@@]4(C)[C@]3(C)CC[C@@]2(C(=O)O)CC1`, the B-score was -9.3 (active).

As to `CCc1cccc(CC)c1NC(=O)COc1ccccc1C(=O)c1cc(C#N)c(=O)n(C2CCCCC2)c1`, the B-score entry was “inactive”.

`Cc1ccc(C)c(NC2=NCC(=O)N2c2ccc3c(c2)OCCO3)c1`: the B-score result was “inactive”.

Turning to `COc1ccccc1NC(=O)COC(=O)c1ccccc1SCC(=O)N1CCCC1`, the B-score entry was “inactive”.

`C=CCn1c(SCC(=O)Nc2nc3ccccc3s2)nnc1-c1ccccc1O`: the B-score result is “inactive”.

On to `CCOC(=O)c1c(NC(=O)C2CC=CCC2C(=O)O)sc(C)c1CC` (centres undefined), for which the B-score entry is “inactive”.

For the compound `COc1cccc(CNC(=O)CCC2CCCN(Cc3ccc(OC(F)F)cc3)C2)c1` (centres undefined), the B-score was -12 (active).

Regarding `CC1Cc2ccccc2N1CC(=O)Nc1ccc2c(c1)OC(F)(F)O2` (centres undefined), the B-score entry was “inactive”.

As for `COc1cc(/C=C(\C#N)c2nc3c(s2)CC(C)CC3)ccc1O` (centres undefined), the B-score entry is “inactive”.

Consider `CC(C)Oc1ccc(CN2CCC(n3nccc3NC(=O)c3cccnc3)CC2)cc1`, for which the B-score result is “inactive”.

On to `Nc1nc(SCc2cccc(Br)c2)n[nH]1`, for which the B-score result was “inactive”.

`Cc1ccc(OC(=O)c2ccccc2C(=O)OCC(F)(F)C(F)F)cc1`: the B-score result was “inactive”.

As for `Cc1ccc(OCCCCN2CCCCC2)c(Br)c1`, the B-score is -7.76 (active).

Turning to `CCC(C(=O)OC)n1cnc2scc(-c3ccc(C)cc3)c2c1=O` (centres undefined), the B-score result was “inactive”.

Take `CCOC(=O)c1c(NC(=S)NC)sc2c1CCCC2`: the B-score result was “inactive”.

Take `O=C(CSCc1ccc(Br)cc1)Nc1ccc(S(=O)(=O)N2CCCCCC2)cc1`: the B-score entry was “inactive”.

As to `COc1cccc(N(CC(=O)NC2CCCC2)C(=O)CCCC(=O)Nc2ccccn2)c1`, the B-score result is “inactive”.

As for `NC1=NC(c2ccc([N+](=O)[O-])cc2)N(c2ccc(F)cc2)C(N)=N1` (centres undefined), the B-score entry is “inactive”.

`CCCCN1C(=O)/C(=C2/C=CC=CN2C)SC1=S`: the B-score is -8.69 (active).

For the compound `Cc1nn(CC(=O)Nc2ccc(C#N)cc2)c(C)c1[N+](=O)[O-]`, the B-score result is “inactive”.

With `Cn1nccc1NC(=O)CC(CC(=O)O)c1ccccc1` (centres undefined), the B-score entry is “inactive”.

As to `C=CCn1c(=N)n(CC(O)COc2ccc(OC)cc2)c2ccccc21` (centres undefined), the B-score result is “inactive”.

`O=C(Nc1cc2c3c(c1)C1CCCC1CN3CC1CCCC21)c1ccc([N+](=O)[O-])cc1` (centres undefined): the B-score is -8.07 (active).

In the case of `C=CCn1c(=O)c(C(=O)NCc2ccc3c(c2)OCO3)c(O)c2ccccc21`, the B-score result was “inactive”.

As to `Cc1ccc(N(Cc2ccccc2O)C(=O)c2ccccc2F)cc1`, the B-score entry is “inactive”.

In the case of `Cn1c(=O)c2c(SCC(=O)NCC3CCCO3)nc(CC(C)(C)C)nc2n(C)c1=O` (centres undefined), the B-score result is “inactive”.

Consider `COc1cccc(-c2cc3nc4c(c(N5CCC6(CC5)OCCO6)n3n2)CCCC4)c1`, for which the B-score was -7.88 (active).

As for `Cc1ccc(C)c(N2CCN(C(=O)CCCCCn3c(=S)[nH]c4ccc(N5CCOCC5)cc4c3=O)CC2)c1`, the B-score was -10.9 (active).

On to `CCS(=O)(=O)C1=NSC2=NC(=O)/C(=C\c3cc(C)n(-c4cccc(OC)c4)c3C)C(=N)N21`, for which the B-score is -7.01 (active).

As for `CC(NC(=O)c1ccccc1SCC(=O)N1CCCC1)c1ccccc1` (centres undefined), the B-score entry is “inactive”.

Consider `CN(C)CCCN(C(=O)c1ccc(S(=O)(=O)N2CCCCCC2)cc1)c1nc2ccc(Br)cc2s1`, for which the B-score entry was “inactive”.

Consider `Nc1cc(N)nc(SCc2ccc(Cl)cc2)n1`, for which the B-score result was “inactive”.

`O=C(Nc1nccs1)C1CCN(S(=O)(=O)c2ccc(Cl)c(C(F)(F)F)c2)CC1`: the B-score entry was “inactive”.

In the case of `CC(C)[C@H](NC(=O)c1ccc(F)cc1)C(=O)OCC(=O)NC(=O)c1cccn1C`, the B-score entry was “inactive”.

With `CCN1CCN(CCNC(=O)c2ccc(/C=C3/Sc4ccccc4N(Cc4cccc(C)c4)C3=O)cc2)CC1`, the B-score was -9.47 (active).

In the case of `Cn1nnnc1SCC(=O)N1CCN(C(c2ccccc2)c2ccccc2)CC1`, the B-score entry was “inactive”.

Turning to `O=C(NC(Cc1ccccc1)C(=O)N1CCCC1C(=O)O)c1ccccc1` (stereo not drawn) (Bz-Phe-Pro-OH; configuration not given here), the B-score result is “inactive”.

On to `CC(C)CNC(=S)NNC(=O)c1ccccc1OC(F)F`, for which the B-score entry was “inactive”.

As to `CCCN(CCc1ccccc1)C1CCc2c(O)cccc2C1` (centres undefined), the B-score was -10.2 (active).

On to `CCOc1ccc2[nH]c(=O)c(CN(Cc3nnnn3CCc3ccccc3)CC3CCCO3)cc2c1` (centres undefined), for which the B-score result was “inactive”.

On to `CC(C)Cn1c(CCC(=O)O)ccc1-c1cccs1`, for which the B-score was -7.21 (active).

For `CN1C(=O)/C(=C/c2ccc(C(=O)NC3CCCC3)cc2)Oc2ccccc21`, the B-score result is “inactive”.

Regarding `CS(=O)(=O)Nc1ccc(C(=O)N2CCCC2)cc1`, the B-score entry was “inactive”.

For `CCCN(CCC)c1nc2c(C)cccn2c(=O)c1/C=C1/SC(=S)N(Cc2ccco2)C1=O`, the B-score result was “inactive”.

In the case of `O=C(N/N=C/c1cccc(OCc2ccccc2)c1)c1ccc(Br)o1`, the B-score was -7.35 (active).

On to `CN1C=CC=C/C1=C1\SC(=S)N(Cc2ccccc2)C1=O`, for which the B-score is -9.24 (active).

On to `FC(F)(F)C1CCCN(c2nsc3ccccc23)C1` (centres undefined), for which the B-score result was “inactive”.

Turning to `O=C(NCCCN1CCOCC1)c1cc2c(s1)CCC2`, the B-score result was “inactive”.

With `CCC(=O)c1ccc(N2CCN(C(=O)c3cc([N+](=O)[O-])ccc3F)CC2)c(F)c1`, the B-score result was “inactive”.

Turning to `CCCCC(=O)NNC(=S)NC(=O)C(c1ccccc1)c1ccccc1`, the B-score is -9.53 (active).

Regarding `COc1ccc(Cc2nnc(SCC(=O)Nc3ccc(C)c(Cl)c3)[nH]c2=O)cc1`, the B-score result was “inactive”.

For the compound `COc1cc(/C=C2/SC(=S)N(Cc3ccccc3)C2=O)cc(OC)c1O`, the B-score result was “inactive”.

With `CCCOc1ccc(C2c3c(oc4cc(C)c(C)cc4c3=O)C(=O)N2CCCN2CCOCC2)cc1` (centres undefined), the B-score result was “inactive”.

`CNC(=O)COc1ccc(S(=O)(=O)Nc2ccccc2)cc1`: the B-score entry is “inactive”.

Consider `CN(C(=O)CN1C(=O)CCSc2ccc(S(=O)(=O)N3CCCC3)cc21)c1ccccc1`, for which the B-score entry is “inactive”.

For the compound `CCOc1ccc(NC(=O)CN(C)CC(=O)NC(C)c2ccccc2)cc1OCC` (centres undefined), the B-score entry was “inactive”.
